Laboratory results as given in publication PMC4361903 (Blood, 2010).
Where no end group is shown, it is not given here. [ ]: non-standard residue; d: D form. pY = N[C@@H](Cc1ccc(OP(=O)(O)O)cc1)C(=O)O

What was measured:
Syk (platelet) = Syk (platelet) (UniProt P43405); experiment: biotinylated peptide pull-down, Syk blot; conditions: reference: pY7 31-mer peptide; sites T9
[1] = target: dually phosphorylated peptide based on the human FcRγ-chain ITAM, biotinylated (human) (UniProt P30273); experiment: SPR
[2] = system: GPVI and FcRγ-chain with mutated C-terminal ITAM tyrosine; assay type: cell-based; conditions: 10 μg/ml collagen, 6 hrs, 37°C; three separate experiments
In short: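 DT40 chicken B-cells (RPMI, 10% FBS, 1% chicken serum, 50μM β-mercaptoethanol) electroporated (350V, 500μF) with 2μg/ml each of GPVI and Myc-tagged FcRγ construct, 20μg NFAT-luciferase reporter and 2μg pEF6-lacZ. Live cells counted by trypan blue 20 h post-transfection. Luciferase normalised to β-galactosidase (triplicate readings), expressed as % wild-type response. Surface expression checked by anti-Myc flow cytometry.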

GPVI = conditions: cross-linking of GPVI; ref [8],[9]; cited from earlier work
[3] = target: tandem SH2 domains of Syk (Homo sapiens, UniProt P43405); experiment: Surface plasmon resonance, binding of Syk tandem SH2 to immobilised peptide; conditions: SPR, 25°C, pH 7.4, SH2 domains 0-80μM
Syk N-SH2 domain = Syk N-SH2 domain (Homo sapiens, UniProt P43405); experiment: Surface plasmon resonance, binding of Syk N-SH2 to immobilised peptide; conditions: SPR, 25°C, pH 7.4, SH2 domain 0-80μM
Syk C-SH2 domain = Syk C-SH2 domain (Homo sapiens, UniProt P43405); experiment: Surface plasmon resonance, binding of Syk C-SH2 to immobilised peptide; conditions: SPR, 25°C, pH 7.4, SH2 domain 0-80μM
[4] = system: single C-terminal SH2 domain of Syk; experiment: Tryptophan fluorescence titration, Syk C-terminal SH2; assay type: binding; conditions: same concentration range as tandem SH2 titration; pH 7.5
CLEC-2 = conditions: cross-linking of CLEC-2; ref [4],[6]; cited from earlier work
[5] = target: Syk tandem SH2 domains (GST fusion protein); experiment: other fluorescence titration

Sequence of dually phosphorylated peptide based on the human FcRγ-chain ITAM, biotinylated (human) (P30273 54-82): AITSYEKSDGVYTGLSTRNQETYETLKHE

## CLEC-2 cytoplasmic tail, 1-31 (from UniProt Q9P126) pY7 pT9 31-mer peptide
Syk (platelet)
  binding against the reference: same

## Syk C-terminal SH2 domain (GST fusion protein) (domain or fragment)
[1]
  Kd: 1.7 µM

## Syk N-terminal SH2 domain (GST fusion protein) (domain or fragment)
[1]
  Kd: 19.7 µM

## Syk tandem SH2 domains (GST fusion protein) (domain or fragment)
[1]
  Kd: 0.02 µM

## collagen
[2]
  NFAT activation by collagen, C-terminal ITAM tyrosine mutant: abolished
GPVI
  phosphorylation of FcRγ-chain ITAM tyrosines: Src kinase-dependent phosphorylation of two conserved tyrosines

## non-phosphorylated CLEC-2 peptide: corresponding nonphosphorylated 13 amino acid peptide (MQDEDGYITLNIK; also: biotin, end not given here)
[3]
  detectable binding, tandem SH2: No detectable binding
Syk N-SH2 domain
  detectable binding, N-SH2: No detectable binding
Syk C-SH2 domain
  detectable binding, C-SH2: No detectable binding

## tyrosine phosphorylated CLEC-2 peptide: phosphorylated peptide based on the first 13 amino acids of the CLEC-2 tail, which includes the conserved MQDEDGYxxL sequence (MQDEDG[pY]ITLNIK; also: biotin, end not given here)
[4]
  binding to single C-terminal SH2 domain, tryptophan fluorescence: unable to detect binding

B1: podoplanin: transmembrane protein podoplanin (protein, UniProt Q86YL7 23-162, looked up)
Podoplanin: ASTGQPEDDTETTGLEGGVAMPGAEDDVVTPGTSEDRYKSGLTTLVATSVNSVTGIRIEDLPTSESTVHAQEQSPSATASNVATSHSTEKVDGDTQTTVEKDGLSTVTLVGIIVGVLLAIGFIGAIIVVVMRKMSGRYSP
CLEC-2
  platelet aggregation and secretion: powerful platelet aggregation and secretion

## MQDEDG[pY]ITLNIK (also: biotinylated, end not given here)
[5]
  Kd: 5.7 µM
